The values that follow come from ChEMBL document CHEMBL3596181, “Optimization of the anti-cancer activity of phosphatidylinositol-3 kinase pathway inhibitor PITENIN-1: switching a thiourea with 1,2,3-triazole” (Medchemcomm, 2014).

Series [1] relates to A2780. Kind of series: Cytotoxicity against human A2780 cells by ESI. The series is classed as functional, cell-based.
For series [2], the system named is A2780. Kind of series: Cytotoxicity against human A2780 cells by […]. It counts as functional, cell-based. Put shortly:
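Cells were exposed to inhibitors together with 1 μg/mL TRAIL for 24 hr. Viability was read by CellTiter-Glo assay.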

The nature of series [3]: Half life in mouse liver microsomes. The series is classed as ADME. A digest of the protocol: (§1)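 Stability in mouse liver microsomes in vitro. Half-life (min) and intrinsic clearance (μL·min⁻¹·mg⁻¹) were determined.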
The nature of series [4]: Clearance in mouse liver microsomes. The series is classed as ADME. As to conditions: read-out: CLH. A digest of the protocol: as §1
Series [5] has as its system A2780. Kind of series: Cytotoxicity against human A2780 cells at 6.25 to 50 uM after 24 hrs by CellTitre-Glo assay. It counts as functional, cell-based. Put shortly: (§2)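 Cells were treated with inhibitors alone for 24 hr. Viability was read by CellTiter-Glo luminescence.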
The target of series [6] is RAC-alpha serine/threonine-protein kinase (Homo sapiens) (UniProt P31749). Kind of series: Inhibition of Akt PH domain (unknown origin) binding to PI(3,4)P2 at 100 uM by lipid overlay assay. A digest of the protocol: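 Lipid overlay: AktPH domain binding to PI(3,4)P2 spotted on a […] membrane.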
Series [7] in a line: Clearance in mouse at 1 mg/kg, iv. It counts as ADME, organism-based. As to conditions: in vivo.
Series [8] can be described thus: Inhibition of Akt in human A2780 cells assessed as inhibition of TORC1/p70S6K/S6 pathway at 0.3 to 50 uM after 7 hrs by Western blotting analysis. The series is classed as cell-based. Put shortly:
(§3)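 U87MG or A2780 cells were exposed to inhibitors for 7 hr. Lysates were Western blotted with phospho-S6 and total S6 antibodies.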

Series [9] has as its system T47D. In words: Cytotoxicity against human T47D cells at 6.25 to 50 uM after 24 hrs by CellTitre-Glo assay. The series is classed as functional, cell-based. Put shortly: as §2
Series [10] in a line: Inhibition of Akt in human U87MG cells assessed as inhibition of TORC1/p70S6K/S6 pathway at 0.3 to 50 uM after 7 hrs by Western blotting analysis. It counts as cell-based. As to conditions: U-87MG ATCC. Put shortly: as §3
Series [11] is described as follows: Bioavailability in ip dosed mouse. As to conditions: in vivo. It counts as ADME, organism-based. A digest of the protocol:
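Bioavailability was calculated from intraperitoneal administration relative to an intravenous 1 mg/kg dose in mouse.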

Series [12] deals with A2780. In words: Antimigratory activity against human A2780 cells at 0.75 to 1.5 uM by wound healing assay. It counts as functional, cell-based. A digest of the protocol: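 Wound healing: A2780 monolayers were treated with inhibitors and then scratch-wounded. The cell-free area was photographed at set time points, and the open wound area was quantified.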
A short description of series [13]: Half life in mouse at 1 mg/kg, iv. It counts as ADME, organism-based. As to conditions: in vivo.
Series [14] deals with U-87 MG. Kind of series: Cytotoxicity against human U87MG cells at 6.25 to 50 uM after 24 hrs by CellTitre-Glo assay. It counts as functional, cell-based. As to conditions: U-87MG ATCC. A digest of the protocol:
as §2

The source made the active and inactive calls. No cut-off for these calls is given here.

Sequence of RAC-alpha serine/threonine-protein kinase (Homo sapiens) (P31749 whole entry, the tested form may be a part): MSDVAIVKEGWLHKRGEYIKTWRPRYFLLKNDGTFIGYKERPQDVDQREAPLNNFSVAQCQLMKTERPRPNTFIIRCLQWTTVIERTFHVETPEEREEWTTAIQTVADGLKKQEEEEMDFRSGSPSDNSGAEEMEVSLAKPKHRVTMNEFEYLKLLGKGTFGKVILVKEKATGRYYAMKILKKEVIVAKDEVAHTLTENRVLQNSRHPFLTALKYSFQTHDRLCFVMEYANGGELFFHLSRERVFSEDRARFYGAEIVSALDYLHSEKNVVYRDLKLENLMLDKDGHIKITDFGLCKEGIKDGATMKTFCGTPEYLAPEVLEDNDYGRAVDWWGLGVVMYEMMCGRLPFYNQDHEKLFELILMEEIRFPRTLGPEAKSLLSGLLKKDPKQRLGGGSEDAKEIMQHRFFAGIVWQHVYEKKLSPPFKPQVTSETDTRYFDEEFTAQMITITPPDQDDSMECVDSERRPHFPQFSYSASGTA

`O=C(NCc1cn(-c2cc(Cl)ccc2O)nn1)c1cc(C(F)(F)F)cc(C(F)(F)F)c1`: the EC50 in series [1] came to 16.2 µmol; in [2], 14 µmol.

As to `Cc1ccc(O)c(-n2cc(C(=O)c3ccc(C(C)C)cc3)nn2)c1`, the EC50 in [1] and in series [2] was greater than 100 µmol each time.

Turning to `Cc1cc(C)cc(C(=O)NC(=S)Nc2cc([N+](=O)[O-])ccc2O)c1`, the half-life in [3] was found to be 0.03 h. Besides, in series [4], the microsomal CLint is 1260 µL/min/mg.

On to `COc1ccc(Cl)cc1-n1cc(C(=O)c2ccccc2)nn1`, for which the EC50 in series [1] and in series [2] was greater than 100 µmol each time.

On to `Cc1cc(C)cc(C(=O)c2cn(-c3cc(Cl)ccc3O)nn2)c1`, for which the EC50 worked out at 57.8 µmol in series [1] and 30.6 µmol in series [2].

As for `O=C(c1ccc2ccccc2c1)c1cn(-c2cc(Cl)ccc2O)nn1`, the EC50 in series [1] and in [2] was greater than 100 µmol each time.

With `Cc1cccc(O)c1-n1cc(C(=O)c2ccc3ccccc3c2)nn1`, the EC50 in series [1] is 85.2 µmol; in series [2] it was 74.9 µmol.

For the molecule `Cc1ccc(O)c(-n2cc(C(=O)c3ccccc3)nn2)c1`, the EC50 in series [1] and in [2] was greater than 100 µmol in each case.

Consider `Cc1ccc(O)c(-n2cc(C(=O)c3ccc4ccccc4c3)nn2)c1`, for which the EC50 in series [1] and in series [2] was greater than 100 µmol each time.

Regarding `CC(C)c1ccc(C(=O)c2cn(-c3cc(Cl)ccc3O)nn2)cc1`, the EC50 in series [1] turned out to be 64.1 µmol; in series [2], 41.6 µmol.

As for `Cc1cccc(O)c1-n1cc(C(=O)c2ccc(C(C)C)cc2)nn1`, the EC50 in series [1] and in [2] was greater than 100 µmol in each case.

Consider `Cc1cc(C)cc(C(=O)c2cn(-c3cc(C)ccc3O)nn2)c1`, for which the EC50 in series [1] and in [2] was greater than 100 µmol each time.

For the molecule `Cc1cc(C)cc(C(=O)c2cn(-c3ccc([N+](=O)[O-])cc3O)nn2)c1`, the EC50 was found to be 89.1 µmol in [1] and 70.5 µmol in series [2].

For `O=C(c1cc(C(F)(F)F)cc(C(F)(F)F)c1)c1cn(-c2cc(Cl)ccc2O)nn1`, the outcome in [5], in series [9], in [12] and in series [14] was Active. Moreover, the inhibition entry in series [6], in series [8] and in series [10] was “Active” in each case. The molecule further had a clearance in series [7] of 15.5 mL/min/kg. The bioavailability in series [11] is 85.1%. In addition, the figures for the EC50 in series [1] and in series [2] were 11.99 µmol and 3.15 µmol, respectively. The half-life in [13] was 3.22 h; in series [3] it was 1.98 h. For the same molecule, in [4], the microsomal CLint was 19.4 µL/min/mg.

With `O=C(c1ccccc1)c1cn(-c2cc(Cl)ccc2O)nn1`, the EC50 in [1] is 104 µM; in series [2], 51.6 µmol.

Consider `Cc1cc(C)cc(C(=O)c2cn(-c3ccc(Cl)cc3O)nn2)c1`, for which the EC50 in series [1] was greater than 100 µmol; in series [2], 64.4 µmol.

For `Cc1cccc(O)c1-n1cc(C(=O)c2ccccc2)nn1`, the EC50 is 8.1 µmol in series [1] and 8 µmol in series [2].

For the molecule `O=C(NC(=S)Nc1cc([N+](=O)[O-])cc(Cl)c1O)c1ccccc1`, in series [6], the inhibition result was “Active”.

`Cc1cc(C)cc(C(=O)c2cn(-c3c(C)cccc3O)nn2)c1`: the EC50 worked out at 104 µM in series [1] and 98.4 µmol in series [2].

Turning to `O=C(c1ccccc1)c1cn(-c2ccc(Cl)cc2O)nn1`, the EC50 in [1] came to 48.9 µmol; in series [2], 42.3 µmol.
